In EPA's CvTdb concentration-time database:

Tests used:
human [1] = assay: concentration in blood after dosing; negative times count back from the end of exposure; details: dosed: methylethylketone, 400 ppm, inhalation, duration: 4 hr, male
Method in brief: (§1)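 Sampling and analytical methods are those of each source and frequently went unreported. The concentration-versus-time and amount-versus-time points were compiled from published in vivo toxicokinetic studies and two structured collections. Most were digitised from plot screenshots with WebPlotDigitizer, with others copied from tables, in the reported units.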

Rat [2] = assay: concentration in plasma after dosing; details: 10 min; dosed: Isoeugenol; 17 mg/kg; oral; Male; F344/N
Rat [3] = assay: concentration in plasma after dosing; details: dosed: Isoeugenol, 17 mg/kg, oral, Female, F344/N
Rat [4] = assay: concentration in plasma after dosing; details: dosed: Isoeugenol, 17 mg/kg, oral, Female, F344/N; remark: listed apart in the source
Rat [5] = assay: concentration in plasma after dosing; details: dosed: Isoeugenol, 17 mg/kg, oral, Male, F344/N
Rat [6] = assay: concentration in plasma after dosing; details: dosed: Isoeugenol, 70 mg/kg, oral, Male, F344/N
Rat [7] = assay: concentration in plasma after dosing; details: dosed: Isoeugenol, 17 mg/kg, oral, Female, F344/N; remark: listed apart in the source
Rat [8] = assay: concentration in plasma after dosing; details: dosed: Isoeugenol, 70 mg/kg, oral, Male, F344/N; remark: listed apart in the source
human [9] = assay: concentration in expired air after dosing; details: dosed: styrene, inhalation
Method in brief: as §1

human [10] = assay: concentration in blood after dosing; details: dosed: styrene, 80 ppm, inhalation, duration: 6 hr
Method in brief: as §1

Rat [11] = assay: concentration in plasma after dosing; details: dosed: Tetralin, 2 mg/kg, iv, Male, F344
Rat [12] = assay: concentration in plasma after dosing; details: dosed: Tetralin, 2 mg/kg, iv, Male, Harlan Sprague Dawley
Rat [13] = assay: concentration in plasma after dosing; details: dosed: Tetralin, 20 mg/kg, iv, Female, Harlan Sprague Dawley
Rat [14] = assay: concentration in plasma after dosing; details: dosed: Tetralin, 2 mg/kg, iv, Male, F344; remark: listed apart in the source
Rat [15] = assay: concentration in plasma after dosing; details: dosed: Tetralin, 20 mg/kg, iv, Female, Harlan Sprague Dawley; remark: listed apart in the source
Rat [16] = assay: concentration in plasma after dosing; details: dosed: Tetralin, 2 mg/kg, iv, Male, F344; remark: listed apart in the source
Rat [17] = assay: concentration in plasma after dosing; details: 4 h; dosed: Tetralin; 20 mg/kg; iv; Male; F344
Rat [18] = assay: concentration in plasma after dosing; details: dosed: Tetralin, 2 mg/kg, iv, Male, F344; remark: listed apart in the source

CCC(C)=O [methylethylketone]
human [1]
Details	concentration in blood [µM]
0.1276 h	272
0.2874 h	258
0.4715 h	227
0.9608 h	208
1.479 h	139
1.973 h	122
2.966 h	102
4.323 h	54.9
4.977 h	22.4
5.98 h	16.2
6.983 h	7.11

human [1], during exposure
Details	concentration in blood [µM]
-64 s	309
-3.826 h	72.5
-3.661 h	84.6
-3.486 h	115
-2.992 h	143
-2.503 h	181
-1.994 h	218
-1.011 h	276

C/C=C/c1ccc(O)c(OC)c1 [Isoeugenol]
Details	concentration in plasma [ng/mL]
Rat [2]	209

Details	concentration in plasma [ng/mL]
Rat [3], 4 h	28.5
Rat [3], 10 min	500
Rat [4], 1.5 h	26
Rat [4], 2 min	25.6
Rat [5], 1 h	39.5
Rat [5], 6 h	27.7
Rat [6], 6 h	240
Rat [6], 20 min	1840
Rat [7], 1.5 h	33.6
Rat [7], 20 min	86.9
Rat [8], 1.5 h	97
Rat [8], 10 min	850

C=Cc1ccccc1 [styrene]
human [9], male
Details	concentration in expired air [ppm]
0.1527 h, 51 ppm, duration: 1 hr	0.506
0.2175 h, 376 ppm, duration: 1 hr	4
0.2306 h, 216 ppm, duration: 1 hr	2.27
0.2368 h, 51 ppm, duration: 1 hr	0.409
0.2553 h, 99 ppm, duration: 7 hr	1.24
0.3483 h, 99 ppm, duration: 7 hr	1.14
0.4469 h, 376 ppm, duration: 1 hr	3.1
0.4803 h, 51 ppm, duration: 1 hr	0.317
0.5105 h, 99 ppm, duration: 7 hr	1.08
0.7137 h, 376 ppm, duration: 1 hr	2.21
0.8189 h, 99 ppm, duration: 7 hr	0.876
0.9608 h, 216 ppm, duration: 1 hr	0.927
0.9799 h, 51 ppm, duration: 1 hr	0.0904
1.046 h, 376 ppm, duration: 1 hr	1.29
1.064 h, 99 ppm, duration: 7 hr	0.733
1.944 h, 99 ppm, duration: 7 hr	0.648
1.964 h, 216 ppm, duration: 1 hr	0.501
1.984 h, 376 ppm, duration: 1 hr	0.934
1.988 h, 51 ppm, duration: 1 hr	0.0505
2.93 h, 99 ppm, duration: 7 hr	0.521
2.954 h, 376 ppm, duration: 1 hr	0.719
2.958 h, 216 ppm, duration: 1 hr	0.345
3.928 h, 216 ppm, duration: 1 hr	0.226
3.963 h, 376 ppm, duration: 1 hr	0.827
4.085 h, 99 ppm, duration: 7 hr	0.403
4.943 h, 376 ppm, duration: 1 hr	0.594
4.946 h, 216 ppm, duration: 1 hr	0.197
4.988 h, 99 ppm, duration: 7 hr	0.355
5.975 h, 376 ppm, duration: 1 hr	0.586
5.991 h, 216 ppm, duration: 1 hr	0.112
5.998 h, 99 ppm, duration: 7 hr	0.242
7.018 h, 216 ppm, duration: 1 hr	0.0821
19 s, 51 ppm, duration: 1 hr	14.8
41 s, 216 ppm, duration: 1 hr	4.56
65 s, 51 ppm, duration: 1 hr	1.02
96 s, 376 ppm, duration: 1 hr	9.08
141 s, 216 ppm, duration: 1 hr	3.69
148 s, 51 ppm, duration: 1 hr	0.849
148 s, 99 ppm, duration: 7 hr	2.17
196 s, 376 ppm, duration: 1 hr	7.4
214 s, 51 ppm, duration: 1 hr	0.744
251 s, 99 ppm, duration: 7 hr	1.35

human [9], 80 ppm, duration: 6 hr
Details	concentration in expired air [ng/mL]
6.225 h	4.3
6.495 h	2.75
7.17 h	1.58
8.16 h	1.16
10.28 h	0.549
12.21 h	0.402
14.37 h	0.315
18.33 h	0.308
23.51 h	0.257
30.62 h	0.148
46.95 h	0.102

human [10]
Details	concentration in blood [ng/mL]
0.7751 h	429
2.296 h	742
4.093 h	759
5.217 h	777
6.069 h	904
6.347 h	484
7.03 h	241
7.933 h	178
10.01 h	92.2
11.99 h	61.1
14.2 h	52.4
18.16 h	34.7
23.1 h	26.7
29.98 h	18.5
46.98 h	10.1

c1ccc2c(c1)CCCC2 [Tetralin]
Details	concentration in plasma [µg/g]
Rat [11], 0.505 h	0.246
Rat [11], 8 h	0.00426
Rat [12], 0.5033 h	0.192
Rat [12], 8 h	0.0056
Rat [13], 0.75 h	2.18
Rat [13], 12 h	0.0369
Rat [14], 0.2517 h	0.63
Rat [14], 6 h	0.00762
Rat [15], 0.5017 h	5.04
Rat [15], 8 h	0.0561
Rat [16], 0.75 h	0.105
Rat [16], 12 h	0.00167
Rat [18], 0.5033 h	0.216
Rat [18], 8 h	0.00356

Details	concentration in plasma [µg/g]
Rat [17]	0.15
